Measured values: ChEMBL document CHEMBL1921774, “Evaluation of 18F-labeled benzodioxine piperazine-based dopamine D4 receptor ligands: lipophilicity as a determinate of nonspecific binding” (J Med Chem, 2011)
Activity calls are given as the source filed them. The rule behind the calls is not given here.

How the values were obtained:
D(2) dopamine receptor [1] = biological target: T1, D(2) dopamine receptor (Homo sapiens, UniProt P14416); assay: Displacement of [3H]spiperone from human dopamine D2long receptor expressed in CHO cells; assay type: cell-based
In short: (§1)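 Membranes from CHO cells stably expressing each receptor, 2–6 μg protein per tube, competed against [³H]spiperone at 0.2 nM final. Competition curves were analyzed by nonlinear regression to give Ki.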

D(2) dopamine receptor [2] = biological target: T1, D(2) dopamine receptor; assay: Displacement of [3H]spiperone from human dopamine D2short receptor expressed in CHO cells; assay type: cell-based; in short: as §1
D(3) dopamine receptor = D(3) dopamine receptor (Homo sapiens, UniProt P35462); assay: Displacement of [3H]spiperone from human dopamine D3 receptor expressed in CHO cells; assay type: cell-based; in short: as §1
D(4) dopamine receptor = biological target: T2, D(4) dopamine receptor (Homo sapiens, UniProt P21917); assay: Displacement of [3H]spiperone from human dopamine D4.4 receptor expressed in CHO cells; assay type: cell-based; in short: as §1
T2 sequence (P21917 whole entry): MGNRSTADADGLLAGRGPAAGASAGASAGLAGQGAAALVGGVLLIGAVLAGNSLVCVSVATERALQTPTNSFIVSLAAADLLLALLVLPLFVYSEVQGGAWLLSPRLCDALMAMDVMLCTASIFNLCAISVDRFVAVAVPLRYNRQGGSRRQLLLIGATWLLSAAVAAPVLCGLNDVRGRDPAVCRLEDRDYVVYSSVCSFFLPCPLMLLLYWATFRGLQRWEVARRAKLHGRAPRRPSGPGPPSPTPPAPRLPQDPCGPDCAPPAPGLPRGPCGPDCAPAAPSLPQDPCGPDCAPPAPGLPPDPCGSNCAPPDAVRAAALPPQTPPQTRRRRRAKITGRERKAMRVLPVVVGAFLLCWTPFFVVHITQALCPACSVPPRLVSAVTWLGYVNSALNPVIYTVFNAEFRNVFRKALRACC

[3] = biological target: 5-hydroxytryptamine receptor 2A (Sus scrofa, UniProt P50129); assay: Displacement of [3H]ketanserin from 5-HT2 receptor in porcine cortical membranes; assay type: cell membranes
In short: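 Porcine cerebral cortex homogenate, 110 μg/mL protein per tube, with 0.5 nM [³H]ketanserin. Protein was measured by Lowry. Competition curves were fitted by nonlinear regression.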

[4] = Displacement of [3H]prazosin from adrenergic alpha1 receptor in porcine cortical membranes; assay type: cell membranes, Sus scrofa
In short: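 Porcine cerebral cortex homogenate, 40 μg/mL protein per tube, with 0.2 nM [³H]prazosin. Protein was measured by Lowry. Competition curves were fitted by nonlinear regression.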

Homo sapiens [5] = organism: Homo sapiens; assay: Selectivity ratio of Ki for human dopamine D2long receptor to Ki for human dopamine D4.4 receptor
Homo sapiens [6] = organism: Homo sapiens; assay: Selectivity ratio of Ki for human dopamine D2short receptor to Ki for human dopamine D4.4 receptor
Homo sapiens [7] = organism: Homo sapiens; assay: Selectivity ratio of Ki for human dopamine D3 receptor to Ki for human dopamine D4.4 receptor
CHO10001 = assay: Neutral antagonist activity at human dopamine D4.2 receptor expressed in CHO10001 cells assessed as inhibition of [3H]thymidine incorporation relative to quinpirole; assay type: functional, cell-based
In short: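 Growing D4.2-expressing CHO10001 cells were stimulated with test compound and given 0.02 μCi [³H]thymidine per well; incorporation was measured. Data from four dose-response experiments were normalized and pooled to give means per concentration, and compared with the full agonist quinpirole.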

[8] = Lipophilicity, log P of the compound at pH 7.4 by HPLC method; settings: buffer
[9] = Displacement of [3H]WAY100635 from 5-HT1A receptor in porcine cortical membranes
D(1A) dopamine receptor = D(1A) dopamine receptor (Sus scrofa, UniProt P50130); assay: Displacement of [3H]SCH23390 from dopamine D1 receptor in porcine striatal membranes
[10] = Octanol-buffer partition coefficient, log P of the compound at pH 7.4 by shake flask method
[11] = biological target: T3, D(4) dopamine receptor (Rattus norvegicus) (UniProt P30729); assay: Binding affinity to dopamine D4 receptor in coliculus of Wistar rat at 5 nmol/L after 30 mins using cresyl violet staining by In vitro autoradiography in presence of 10 uM non-radiolabeled compound
T3 sequence (whole entry): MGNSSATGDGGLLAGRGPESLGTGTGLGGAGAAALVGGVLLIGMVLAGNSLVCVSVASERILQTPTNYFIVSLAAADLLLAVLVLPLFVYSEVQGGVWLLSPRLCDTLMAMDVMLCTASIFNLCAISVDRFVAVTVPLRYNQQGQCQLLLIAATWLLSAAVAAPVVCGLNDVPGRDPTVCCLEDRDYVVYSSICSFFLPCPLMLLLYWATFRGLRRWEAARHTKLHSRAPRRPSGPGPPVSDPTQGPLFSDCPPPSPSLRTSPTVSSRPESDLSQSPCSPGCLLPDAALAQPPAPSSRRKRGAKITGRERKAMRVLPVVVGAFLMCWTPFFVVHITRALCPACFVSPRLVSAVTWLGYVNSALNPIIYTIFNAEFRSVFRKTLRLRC
In short: (§2)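 Horizontal 20 μm cryostat sections of brains from Wistar rats (4–6 months, 230–250 g) were used. After a 10 min preincubation in 50 mmol/L Tris-HCl pH 7.4 at 22 °C, slices were incubated 30 min with ¹⁸F-radioligand (5 nmol/L, or 10 nmol/L for one tracer). Nonspecific binding was taken with 10 μmol/L spiperone or cold standard; total binding had DMSO alone. Regions were assigned by cresyl violet staining.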

[12] = biological target: T3, D(4) dopamine receptor (Rattus norvegicus); assay: Binding affinity to dopamine D4 receptor in coliculus of Wistar rat at 10 nmol/L after 30 mins using cresyl violet staining by In vitro autoradiography in presence of 10 uM non-radiolabeled compound; settings: tested as the 18F-labelled form; in short: as §2
[13] = biological target: T3, D(4) dopamine receptor (Rattus norvegicus); assay: Binding affinity to dopamine D4 receptor in medial nuclei of cerebellum in Wistar rat at 10 nmol/L after 30 mins using cresyl violet staining by In vitro autoradiography in presence of 10 uM non-radiolabeled compound; assay type: tissue-based; settings: tested as the 18F-labelled form; in short: as §2
[14] = biological target: T3, D(4) dopamine receptor (Rattus norvegicus); assay: Binding affinity to dopamine D4 receptor in Wistar rat brain slices assessed as nonspecific binding at 10 nmol/L measured after 30 mins by In vitro autoradiography presence of nonradioactive ligand; settings: tested as the 18F-labelled form; in short: as §2
[15] = biological target: T3, D(4) dopamine receptor (Rattus norvegicus); assay: Binding affinity to dopamine D4 receptor in medial nuclei of cerebellum in Wistar rat at 5 nmol/L after 30 mins using cresyl violet staining by In vitro autoradiography in presence of 10 uM non-radiolabeled compound; assay type: tissue-based; settings: tested as the 18F-labelled form; in short: as §2
[16] = biological target: T3, D(4) dopamine receptor (Rattus norvegicus); assay: Binding affinity to dopamine D4 receptor in Wistar rat hippocampus at 5 nmol/L after 30 mins using cresyl violet staining by In vitro autoradiography in presence of 10 uM non-radiolabeled compound; assay type: tissue-based; settings: tested as the 18F-labelled form; in short: as §2
[17] = biological target: T3, D(4) dopamine receptor (Rattus norvegicus); assay: Binding affinity to dopamine D4 receptor in Wistar rat frontal cortex at 5 nmol/L after 30 mins using cresyl violet staining by In vitro autoradiography in presence of 10 uM non-radiolabeled compound; assay type: tissue-based; settings: tested as the 18F-labelled form; in short: as §2
[18] = biological target: T3, D(4) dopamine receptor (Rattus norvegicus); assay: Binding affinity to dopamine D4 receptor in Wistar rat striatum at 5 nmol/L after 30 mins using cresyl violet staining by In vitro autoradiography in presence of 10 uM non-radiolabeled compound; settings: tested as the 18F-labelled form; in short: as §2
[19] = biological target: T4, D(4) dopamine receptor (Mus musculus) (UniProt P51436); assay: Binding affinity to dopamine D4 receptor in NMRI mouse cortex at 20 nmol/L after 30 mins using cresyl violet staining by In vitro autoradiography in presence of 10 uM non-radiolabeled compound; settings: tested as the 18F-labelled form
T4 sequence (whole entry): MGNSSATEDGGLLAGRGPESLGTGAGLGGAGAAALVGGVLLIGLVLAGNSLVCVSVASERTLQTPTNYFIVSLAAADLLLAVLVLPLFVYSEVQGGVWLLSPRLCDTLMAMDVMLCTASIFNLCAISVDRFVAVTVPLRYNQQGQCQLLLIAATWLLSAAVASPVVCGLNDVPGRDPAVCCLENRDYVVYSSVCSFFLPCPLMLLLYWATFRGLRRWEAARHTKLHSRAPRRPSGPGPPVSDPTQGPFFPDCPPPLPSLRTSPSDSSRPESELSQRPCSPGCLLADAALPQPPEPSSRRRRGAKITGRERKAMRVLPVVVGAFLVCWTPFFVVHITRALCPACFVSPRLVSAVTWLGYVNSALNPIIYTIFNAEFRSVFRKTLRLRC
In short: (§3)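 Sagittal brain slices from female NMRI mice (2–6 months) were preincubated 10 min in 50 mmol/L Tris-HCl pH 7.4 at 22 °C. They were then incubated 30 min with 20 nmol/L [¹⁸F]-ligand plus 10 μmol/L displacer (spiperone or cold standard), or with DMSO alone for total binding. After the ¹⁸F had decayed, regions were identified by cresyl violet staining.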

[20] = biological target: T4, D(4) dopamine receptor (Mus musculus); assay: Binding affinity to dopamine D4 receptor in NMRI mouse hippocampus at 20 nmol/L after 30 mins using cresyl violet staining by In vitro autoradiography in presence of 10 uM non-radiolabeled compound; assay type: tissue-based; settings: tested as the 18F-labelled form; in short: as §3
[21] = biological target: T4, D(4) dopamine receptor (Mus musculus); assay: Binding affinity to dopamine D4 receptor in NMRI mouse hippocampus dentate gyrus at 20 nmol/L after 30 mins using cresyl violet staining by In vitro autoradiography in presence of 10 uM non-radiolabeled compound; assay type: tissue-based; settings: tested as the 18F-labelled form; in short: as §3
[22] = biological target: T4, D(4) dopamine receptor (Mus musculus); assay: Binding affinity to dopamine D4 receptor in NMRI mouse hippocampus cornu ammonis 3 at 20 nmol/L after 30 mins using cresyl violet staining by In vitro autoradiography in presence of 10 uM non-radiolabeled compound; assay type: tissue-based; settings: tested as the 18F-labelled form; in short: as §3
[23] = biological target: T4, D(4) dopamine receptor (Mus musculus); assay: Binding affinity to dopamine D4 receptor in NMRI mouse coliculus at 20 nmol/L after 30 mins using cresyl violet staining by In vitro autoradiography in presence of 10 uM non-radiolabeled compound; settings: tested as the 18F-labelled form; in short: as §3
[24] = biological target: T3, D(4) dopamine receptor (Rattus norvegicus); assay: Binding affinity to dopamine D4 receptor in Wistar rat thalamus at 5 nmol/L measured after 30 mins; settings: tested as the 18F-labelled form; in short: as §2
[25] = biological target: T3, D(4) dopamine receptor (Rattus norvegicus); assay: Binding affinity to dopamine D4 receptor in Wistar rat cortex at 5 nmol/L measured after 30 mins; settings: tested as the 18F-labelled form; in short: as §2

Sequence of 5-hydroxytryptamine receptor 2A (P50129 whole entry): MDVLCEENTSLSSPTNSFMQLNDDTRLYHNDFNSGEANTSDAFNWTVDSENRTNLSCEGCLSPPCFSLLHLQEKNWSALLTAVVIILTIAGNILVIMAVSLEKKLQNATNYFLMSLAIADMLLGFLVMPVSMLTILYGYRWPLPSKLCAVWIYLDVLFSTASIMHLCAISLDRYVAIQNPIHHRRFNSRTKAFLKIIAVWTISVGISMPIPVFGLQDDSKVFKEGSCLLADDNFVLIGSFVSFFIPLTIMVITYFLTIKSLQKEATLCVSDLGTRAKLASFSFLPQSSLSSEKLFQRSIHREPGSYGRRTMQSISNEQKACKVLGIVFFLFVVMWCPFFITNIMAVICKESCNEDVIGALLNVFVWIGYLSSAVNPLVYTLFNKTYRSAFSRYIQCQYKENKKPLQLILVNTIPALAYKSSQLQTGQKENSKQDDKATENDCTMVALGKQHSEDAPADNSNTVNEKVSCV
T1 sequence (P14416 whole entry): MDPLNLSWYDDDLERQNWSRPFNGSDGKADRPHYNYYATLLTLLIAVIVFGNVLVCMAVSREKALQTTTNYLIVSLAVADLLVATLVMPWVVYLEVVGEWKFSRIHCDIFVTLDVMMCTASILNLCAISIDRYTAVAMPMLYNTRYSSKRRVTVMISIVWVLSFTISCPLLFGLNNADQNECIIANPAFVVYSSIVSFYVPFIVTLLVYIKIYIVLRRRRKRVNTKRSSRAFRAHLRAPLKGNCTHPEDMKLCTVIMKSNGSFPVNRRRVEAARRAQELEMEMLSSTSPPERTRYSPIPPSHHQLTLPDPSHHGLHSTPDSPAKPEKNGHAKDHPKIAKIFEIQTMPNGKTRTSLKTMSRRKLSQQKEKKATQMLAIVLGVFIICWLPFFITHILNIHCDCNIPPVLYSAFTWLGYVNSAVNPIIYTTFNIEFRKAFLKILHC
Sequence of D(3) dopamine receptor (P35462 whole entry): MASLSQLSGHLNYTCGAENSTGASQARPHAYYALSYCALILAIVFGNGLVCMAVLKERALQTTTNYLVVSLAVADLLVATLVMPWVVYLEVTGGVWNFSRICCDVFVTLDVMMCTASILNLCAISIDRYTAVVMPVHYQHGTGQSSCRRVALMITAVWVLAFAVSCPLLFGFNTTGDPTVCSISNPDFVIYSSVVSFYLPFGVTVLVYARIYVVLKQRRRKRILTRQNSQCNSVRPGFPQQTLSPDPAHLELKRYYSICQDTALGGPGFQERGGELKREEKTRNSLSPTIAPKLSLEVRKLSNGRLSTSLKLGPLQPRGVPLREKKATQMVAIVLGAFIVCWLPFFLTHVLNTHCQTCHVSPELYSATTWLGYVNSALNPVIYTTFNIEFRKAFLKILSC
Sequence of D(1A) dopamine receptor (P50130 whole entry): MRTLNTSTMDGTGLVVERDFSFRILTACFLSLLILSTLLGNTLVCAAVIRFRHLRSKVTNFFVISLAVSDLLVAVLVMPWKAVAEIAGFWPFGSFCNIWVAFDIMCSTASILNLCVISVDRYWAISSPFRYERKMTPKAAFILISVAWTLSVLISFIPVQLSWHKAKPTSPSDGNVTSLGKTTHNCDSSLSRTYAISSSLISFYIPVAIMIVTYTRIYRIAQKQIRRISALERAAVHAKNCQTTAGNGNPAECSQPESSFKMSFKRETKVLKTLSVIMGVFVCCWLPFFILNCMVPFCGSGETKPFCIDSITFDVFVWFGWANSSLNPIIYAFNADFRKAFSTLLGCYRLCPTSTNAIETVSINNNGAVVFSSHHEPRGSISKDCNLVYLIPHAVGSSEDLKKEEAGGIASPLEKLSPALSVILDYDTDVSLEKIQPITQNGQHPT

SMILES | Ki (D(2) dopamine receptor [1]) [µM] | Ki (D(2) dopamine receptor [2]) [µM] | Ki (D(3) dopamine receptor) [µM] | Ki (D(4) dopamine receptor) [µM] | Ki [3] [µM] | Ki [4] [µM] | Ratio Ki (Homo sapiens [5]) | Ratio Ki (Homo sapiens [6]) | Ratio Ki (Homo sapiens [7]) | Activity (CHO10001) | logP [8] | Ki [9] [µM] | Ki (D(1A) dopamine receptor) [µM] | logD [10] | Activity [12] | further results
Fc1ccc(CN2CCN(c3ccc4c(c3)OCCO4)CC2)cc1 | 7.6 | 5.7 | 3.9 | 0.0011 | 7 | 4 | 6700 | 5000 | 3600 | Active | 2.71 | 5.2 | 19 | – | – | –
Oc1cc(CN2CCN(c3ccc4c(c3)OCCO4)CC2)ccc1F | 9 | 6.1 | 4.2 | 0.0073 | 2.3 | 3 | 1300 | 830 | 590 | Active | 1.7 | 6.2 | 15 | 1.78 | Active | Activity ([11]; 10 nmol/L, in the assay text read “10 nmol/L” for “5 nmol/L”, tested as the 18F-labelled form): Active; Activity [13]: Active; Activity [14]: 33%
Fc1ccc(CN2CCN(c3ccc4c(c3)OCCO4)CC2)cn1 | 29 | 45 | 17 | 0.015 | 5.8 | 11 | – | – | – | Active | – | 21 | 35 | – | Active | Activity ([11]; 10 nmol/L, tested as the 18F-labelled form, in the assay text read “10 nmol/L” for “5 nmol/L”): Active; Activity [15]: Active; Activity [16]: inactive; Activity [17]: inactive; Activity [18]: Active; Activity [19]: Active; Activity [20]: Active; Activity [21]: Active; Activity [22]: Active; Activity [23]: Active; Activity [24]: Active; Activity [25]: Active
COc1cc(CN2CCN(c3ccc4c(c3)OCCO4)CC2)ccc1F | 17 | 16 | 5.9 | 0.0042 | 4.2 | 3.3 | 4000 | 3800 | 1400 | Active | 2.44 | 5.6 | 23 | 2.33 | – | –
